pKi: −log10 of the molar value. Calls of active or inactive are those of the source. The rule behind the calls is not given here. Positions of bridges follow the written chain, without caps; N, C: chain ends. Non-standard residues stand in square brackets, D forms with d. Residues, ends and D or L forms follow the SMILES beside them. ξ: configuration not given here. Phe(4-guanidino) = N=C(N)Nc1ccc(C[C@H](N)C(=O)O)cc1; ξNle = CCCCC(N)C(=O)O
Tests used:
[1] = molecular target: Kallikrein-7 (Homo sapiens, UniProt P49862); assay: Inhibition of recombinant KLK7 (unknown origin) expressed in zymogen form in Pichia pastorisstrain X-33 using KHLY-pNA as substrate after 30 mins
Chain of Kallikrein-7 (P49862 whole entry): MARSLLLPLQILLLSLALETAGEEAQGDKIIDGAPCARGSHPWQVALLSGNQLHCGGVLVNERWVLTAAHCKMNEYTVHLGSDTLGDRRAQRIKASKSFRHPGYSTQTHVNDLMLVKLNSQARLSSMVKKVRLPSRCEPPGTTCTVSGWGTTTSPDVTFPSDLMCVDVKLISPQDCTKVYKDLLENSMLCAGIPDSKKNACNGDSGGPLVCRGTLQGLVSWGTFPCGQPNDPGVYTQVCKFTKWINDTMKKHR
In short: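 Pro-KLK7 from Pichia supernatant was cation-exchange purified, activated with enterokinase (37°C, 2 h), repurified, and active-site titrated with α1-antitrypsin. After 30 min room-temperature equilibration with inhibitor, pNA hydrolysis was followed at 405 nm for 5 min in Tris/NaCl/Triton buffer pH 8.0 with 10% acetonitrile. Morrison Ki came from three independent triplicate runs.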

[2] = molecular target: T1, Chymase (Rattus norvegicus, UniProt P50339); assay: Inhibition of rat mast cell chymase using Suc-AAPF-pNA as substrate after 30 mins
T1 sequence (P50339 whole entry): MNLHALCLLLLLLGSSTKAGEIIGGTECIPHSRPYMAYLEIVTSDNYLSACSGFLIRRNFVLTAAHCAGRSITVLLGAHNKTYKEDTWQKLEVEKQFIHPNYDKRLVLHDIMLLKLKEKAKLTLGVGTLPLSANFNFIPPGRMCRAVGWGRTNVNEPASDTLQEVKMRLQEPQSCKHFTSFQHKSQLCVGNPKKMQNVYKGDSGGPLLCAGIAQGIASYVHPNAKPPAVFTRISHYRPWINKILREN
In short: (§1)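 Inhibitor and protease were preincubated 30 min at room temperature. pNA substrate release was read at 405 nm for 5 min in 0.15 M NaCl, 0.1 M Tris·HCl pH 8.0, 0.005% Triton X-100, with 10% acetonitrile. Morrison Ki was obtained by non-linear regression from three independent triplicate experiments.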

[3] = organism: Homo sapiens; assay: Selectivity ratio of Ki for recombinant KLK7 (unknown origin) to Ki for human cathepsin G
In short: (§2)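 Each Ki was determined after 30 min room-temperature protease–inhibitor equilibration, with chromogenic (405 nm) or fluorogenic (360/460 nm) substrate readout in Tris/NaCl buffer pH 8.0. Morrison Ki was fitted by non-linear regression, three independent triplicate experiments, and the off-target Ki was divided by the cathepsin G Ki.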

[4] = Selectivity ratio of Ki for bovine chymotrypsin to Ki for human cathepsin G; in short: as §2
[5] = Selectivity ratio of Ki for rat mast cell chymase to Ki for human cathepsin G; in short: as §2
[6] = organism: Homo sapiens; assay: Selectivity ratio of Ki for human PR3 to Ki for human cathepsin G; in short: as §2
[7] = molecular target: T2, Cathepsin G (Homo sapiens, UniProt P08311); assay: Inhibition of human cathepsin G using Suc-AAPF-MCA as substrate after 30 mins
T2 sequence (P08311 whole entry): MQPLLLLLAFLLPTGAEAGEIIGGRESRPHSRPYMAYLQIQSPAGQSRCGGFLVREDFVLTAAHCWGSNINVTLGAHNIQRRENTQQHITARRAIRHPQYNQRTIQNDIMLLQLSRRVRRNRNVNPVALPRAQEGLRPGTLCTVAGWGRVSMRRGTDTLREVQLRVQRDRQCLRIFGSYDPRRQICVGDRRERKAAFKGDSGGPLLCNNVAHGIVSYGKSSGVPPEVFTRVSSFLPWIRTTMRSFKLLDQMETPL

[8] = molecular target: T3, Neutrophil elastase (Homo sapiens, UniProt P08246); assay: Inhibition of human neutrophil elastase using Suc(OMe)-AAPV-pNA as substrate after 30 mins; in short: as §1
T3 sequence (P08246 whole entry): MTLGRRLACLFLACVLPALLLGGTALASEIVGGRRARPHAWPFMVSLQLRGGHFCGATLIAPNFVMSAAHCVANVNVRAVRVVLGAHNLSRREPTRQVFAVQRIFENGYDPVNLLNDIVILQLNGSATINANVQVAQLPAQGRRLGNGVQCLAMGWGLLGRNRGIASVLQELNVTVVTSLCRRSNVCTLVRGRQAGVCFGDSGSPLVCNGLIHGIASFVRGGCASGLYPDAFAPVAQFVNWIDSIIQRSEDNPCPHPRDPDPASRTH

[9] = molecular target: T4, Myeloblastin (Homo sapiens) (UniProt P24158); assay: Inhibition of human PR3 at 10000 nM using Suc(OMe)-AAPV-MCA as substrate after 30 mins relative to control
T4 sequence (whole entry): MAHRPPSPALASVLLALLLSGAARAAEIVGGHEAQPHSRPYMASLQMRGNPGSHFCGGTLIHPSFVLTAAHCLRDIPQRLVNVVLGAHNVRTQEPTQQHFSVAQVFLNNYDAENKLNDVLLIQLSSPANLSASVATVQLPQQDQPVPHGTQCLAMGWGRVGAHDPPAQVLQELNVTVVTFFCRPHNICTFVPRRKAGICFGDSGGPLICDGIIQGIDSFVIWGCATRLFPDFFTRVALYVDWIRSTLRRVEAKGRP

[10] = Inhibition of bovine chymotrypsin using Suc(OMe)-AAPV-MCA as substrate after 30 mins; set-up: species or system Bos taurus
In short: (§3)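 Protease and inhibitor equilibrated 30 min at room temperature, then MCA substrate added in assay buffer (0.15 M NaCl, 0.1 M Tris·HCl pH 8.0, 0.005% Triton X-100). Fluorescence was read at ex 360/em 460 nm over 10 min. Morrison Ki was fitted by non-linear regression from three independent triplicate experiments.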

[11] = organism: Homo sapiens; assay: Selectivity ratio of Ki for human neutrophil elastase to Ki for human cathepsin G; in short: as §2
[12] = molecular target: T5, Myeloblastin (Homo sapiens, UniProt P24158); assay: Inhibition of human PR3 using Suc(OMe)-AAPV-MCA as substrate after 30 mins; in short: as §3
T5 sequence (P24158 whole entry): T4 sequence (whole entry)

[13] = Inhibition of bovine trypsin using Tos-GPR-AMC as substrate preincubated for 30 mins followed by substrate addition
[14] = Inhibition of bovine trypsin using Boc-QAR-MCA as substrate after 30 mins; set-up: species or system Bos taurus; in short: as §3
[15] = molecular target: T6, Prothrombin (Homo sapiens, UniProt P00734); assay: Inhibition of human alpha-thrombin using Glt-Gly-Arg-MCA as substrate after 30 mins; in short: as §3
[16] = molecular target: T7, Plasminogen (Homo sapiens, UniProt P00747); assay: Inhibition of human plasmin using Ac-RM(O2)YRpNA as substrate after 30 mins; in short: as §1
T7 sequence (P00747 97-580 limits assumed): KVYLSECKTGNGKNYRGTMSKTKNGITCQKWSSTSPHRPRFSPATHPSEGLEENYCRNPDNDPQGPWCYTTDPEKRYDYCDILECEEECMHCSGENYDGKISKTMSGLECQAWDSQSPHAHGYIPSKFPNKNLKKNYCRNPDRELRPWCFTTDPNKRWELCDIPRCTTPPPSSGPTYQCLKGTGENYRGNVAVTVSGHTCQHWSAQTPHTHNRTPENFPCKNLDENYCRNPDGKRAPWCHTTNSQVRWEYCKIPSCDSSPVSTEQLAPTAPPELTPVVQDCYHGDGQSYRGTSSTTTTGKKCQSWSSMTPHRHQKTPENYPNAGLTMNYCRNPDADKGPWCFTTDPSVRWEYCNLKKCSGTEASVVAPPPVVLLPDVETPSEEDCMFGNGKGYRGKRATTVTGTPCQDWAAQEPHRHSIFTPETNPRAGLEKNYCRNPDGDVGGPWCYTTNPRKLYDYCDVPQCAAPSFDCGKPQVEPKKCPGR
T7 sequence (P00747 581-810 limits assumed): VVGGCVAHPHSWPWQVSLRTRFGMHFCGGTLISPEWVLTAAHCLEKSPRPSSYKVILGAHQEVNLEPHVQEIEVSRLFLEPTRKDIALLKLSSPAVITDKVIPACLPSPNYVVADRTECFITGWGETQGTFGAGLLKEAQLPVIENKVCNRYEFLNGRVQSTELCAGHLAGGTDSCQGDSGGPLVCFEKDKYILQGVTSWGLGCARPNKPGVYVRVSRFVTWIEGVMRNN

[17] = molecular target: T7, Plasminogen; assay: Inhibition of human plasmin at 10000 nM using Ac-RM(O2)YRpNA as substrate after 30 mins
[18] = organism: Homo sapiens; assay: Selectivity ratio of Ki for human alpha-thrombin to Ki for human cathepsin G; in short: as §2
[19] = organism: Homo sapiens; assay: Selectivity ratio of Ki for human plasmin to Ki for human cathepsin G; in short: as §2
[20] = molecular target: T6, Prothrombin; assay: Inhibition of human alpha-thrombin at 10000 nM using Glt-Gly-Arg-MCA as substrate after 30 mins
[21] = organism: Bos taurus; assay: Inhibition of bovine chymotrypsin at 10000 nM using Suc(OMe)-AAPV-MCA as substrate after 30 mins relative to control
[22] = molecular target: T8, Cathepsin G (Homo sapiens) (UniProt P08311); assay: Inhibition of human cathepsin G assessed as decrease in angiotensin-2 generation from angiotensin-1 at 100 nM after 1.5 to 3 hrs by RP-UPLC/mass spectroscopic method; conditions: in the assay text read “1.5 to 5 hrs” for “1.5 to 3 hrs”
T8 sequence (whole entry): T2 sequence (P08311 whole entry)
In short: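 Cathepsin G (10 nM) was incubated with angiotensin I (10 µM) in assay buffer, with or without inhibitor at 100 nM. Aliquots were taken at 1.5, 3 and 5 h and quenched with 2% TFA. Angiotensin I cleavage and angiotensin II formation were analysed by RP-UPLC and electrospray mass spectrometry.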

[23] = Selectivity ratio of Ki for bovine trypsin to Ki for human cathepsin G; in short: as §2

pKi [1]	pKi [2]	Ratio Ki [3]	Ratio Ki [4]	Ratio Ki [5]	Ratio Ki [6]	pKi [7]	pKi [8]	inhibition [9] [%]	pKi [10]	Ratio Ki [11]	pKi [12]	Compound	other results
6.89	8.11	76	83	4.5	> 5900	8.77	5.05	< 20	6.85	5200	< 5.00	CCCCC1NC(=O)[C@@H]2CSSC[C@H](NC(=O)[C@H]([C@@H](C)CC)NC(=O)[C@@H]3CCCN3C(=O)[C@@H]3CCCN3C(=O)[C@H](CC(=O)O)NC(=O)[C@H](CO)NC(=O)[C@H](Cc3ccccc3)NC1=O)C(=O)N[C@@H](Cc1ccccc1)C(=O)N1CCC[C@H]1C(=O)N[C@@H](CC(N)=O)C(=O)NCC(=O)N[C@@H]([C@@H](C)O)C(=O)N2 (stereo partly drawn) (cyclo(CFPNGTC[ξNle]FSDPPI); disulfide 1-7)	–
–	–	–	–	–	–	7.92	–	–	–	–	–	CC[C@H](C)[C@@H]1NC(=O)[C@@H]2CCCN2C(=O)[C@@H]2CCCN2C(=O)[C@H](CC(=O)O)NC(=O)[C@H](CO)NC(=O)[C@H](CCCNC(=N)N)NC(=O)[C@H]([C@@H](C)O)NC(=O)[C@@H]2CSSC[C@H](NC1=O)C(=O)N[C@@H](CC(N)=O)C(=O)N1CCC[C@H]1C(=O)N[C@@H](CC(N)=O)C(=O)NCC(=O)N[C@@H]([C@@H](C)O)C(=O)N2 (cyclo(CNPNGTCTRSDPPI); disulfide 1-7)	–

Further lines, the molecule ahead of its results:

Compound	pKi [1]	pKi [2]	Ratio Ki [3]	Ratio Ki [4]	Ratio Ki [5]	Ratio Ki [6]	pKi [7]	pKi [8]	inhibition [9] [%]	pKi [10]	Ratio Ki [11]	pKi [12]	other results
CCCCC1NC(=O)[C@@H]2CSSC[C@H](NC(=O)[C@H]([C@@H](C)CC)NC(=O)[C@@H]3CCCN3C(=O)[C@@H]3CCCN3C(=O)[C@H]([C@@H](C)CC)NC(=O)[C@H](CO)NC(=O)[C@H](Cc3ccccc3)NC1=O)C(=O)N[C@@H](Cc1ccccc1)C(=O)N1CCC[C@H]1C(=O)N[C@@H](CC(N)=O)C(=O)NCC(=O)N[C@@H]([C@@H](C)O)C(=O)N2 (stereo partly drawn) (cyclo(CFPNGTC[ξNle]FSIPPI); disulfide 1-7)	7.16	–	78	2.1	–	> 11000	9.05	4.92	< 20	8.72	13000	< 5.00	–
CC[C@H](C)[C@@H]1NC(=O)[C@@H]2CCCN2C(=O)[C@@H]2CCCN2C(=O)[C@H]([C@@H](C)CC)NC(=O)[C@H](CO)NC(=O)[C@H](CCCCN)NC(=O)[C@H]([C@@H](C)O)NC(=O)[C@@H]2CSSC[C@H](NC1=O)C(=O)N[C@@H](Cc1ccccc1)C(=O)N1CCC[C@H]1C(=O)N[C@@H](CC(=O)O)C(=O)NCC(=O)N[C@@H](CCCNC(=N)N)C(=O)N2	–	–	–	–	–	–	6.14	–	–	–	–	–	pKi [13]: 11.77
CCCCC1NC(=O)[C@@H]2CSSC[C@H](NC(=O)[C@H]([C@@H](C)CC)NC(=O)[C@@H]3CCCN3C(=O)[C@@H]3CCCN3C(=O)[C@H](CC(=O)O)NC(=O)[C@H](CO)NC(=O)[C@H](Cc3ccc(NC(=N)N)cc3)NC1=O)C(=O)N[C@@H](Cc1ccccc1)C(=O)N1CCC[C@H]1C(=O)N[C@@H](CC(N)=O)C(=O)NCC(=O)N[C@@H]([C@@H](C)O)C(=O)N2 (stereo partly drawn) (cyclo(CFPNGTC[ξNle][Phe(4-guanidino)]SDPPI); disulfide 1-7)	6.13	4.71	460	> 6300	12000	> 6300	8.80	4.37	< 20	< 5.00	27000	< 5.00	pKi [14]: 6.24; pKi [15]: < 5.00; pKi [16]: < 5.00; inhibition [17]: < 20%; Ratio Ki [18]: > 6300; Ratio Ki [19]: > 6300; inhibition [20]: < 20%; inhibition [21]: < 20%; inhibition [22]: Active; Ratio Ki [23]: 360
CC[C@H](C)[C@@H]1NC(=O)[C@@H]2CCCN2C(=O)[C@@H]2CCCN2C(=O)[C@H]([C@@H](C)CC)NC(=O)[C@H](CO)NC(=O)[C@H](CCCNC(=N)N)NC(=O)[C@H]([C@@H](C)O)NC(=O)[C@@H]2CSSC[C@H](NC1=O)C(=O)N[C@@H](CC(N)=O)C(=O)N1CCC[C@H]1C(=O)N[C@@H](CC(N)=O)C(=O)NCC(=O)N[C@@H]([C@@H](C)O)C(=O)N2 (cyclo(CNPNGTCTRSIPPI); disulfide 1-7)	–	–	–	–	–	–	6.31	–	–	–	–	–	–

— ChEMBL document CHEMBL4052586, “Design of Potent and Selective Cathepsin G Inhibitors Based on the Sunflower Trypsin Inhibitor-1 Scaffold” (J Med Chem, 2017)
